Bioassay records: PubChem BioAssay, several laboratories
RanGTP-Imp inh – disruptors of Ran-importin-beta complex formation – biochemical, FRET, CFP-Ran, YFP-importin-beta, homogeneous, primary screen | hit rate 1.1% among 300,000 | inhibition, % (concentration not given with the values) | cell-free CFP-Ran/YFP-importin-beta FRET ratio;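 active = more than half of the replicate wells show a fall in the fluorescence ratio signal beyond about 16%, limit read from the data, passing the limit was not always enough; inconclusive = exactly half of the replicate wells pass the set limit; inactive = fewer than half of replicates pass the limit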;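 also: 0% = DMSO wells and 100% = Ran loaded with GDP instead of GTP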
Runt-CBFb FRET – inhibitors of human RUNX1 Runt domain binding to CBFb; Cerulean-Runt/Venus-CBFb FRET ratio 530/480, 1 h; inhibition, % at 20 µM; hit rate 0.46% among 220,000;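 active = inhibition over about 50% at 20 µM in the single-dose screen, limit read from the data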;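 also: 0% = DMSO wells and 100% = excess unlabeled CBFb competitor control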
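Buffer or medium: Tris pH 7.5 buffer with BSA. Assay system: Cerulean-labeled Runt domain protein. Amount: each fluorescent fusion protein 100 nM. Read-out basis: loss of energy transfer signal. Incubation: 1 h compound exposure, room temperature. Probe or stimulus: Venus-CBFb binding partner, 100 nM. Detection: FRET, excitation 422 nm, emission at 530 and 480 nm.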
RBBP9 inhibitor – inhibitors of human serine hydrolase RBBP9 | O75884 | hit rate 0.2% among 220,000 | recombinant RBBP9, FP-Rh probe fluorescence polarization | AID 1515 | inhibition, % at 7.94 µM;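 active = inhibition above the campaign mean of all tested compounds plus 3 SD, cut at about 14% in these data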;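 also: plate controls were DMSO wells with RBBP9 for no effect and wells lacking RBBP9 protein for full effect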
Target sequence (O75884 whole entry, looked up): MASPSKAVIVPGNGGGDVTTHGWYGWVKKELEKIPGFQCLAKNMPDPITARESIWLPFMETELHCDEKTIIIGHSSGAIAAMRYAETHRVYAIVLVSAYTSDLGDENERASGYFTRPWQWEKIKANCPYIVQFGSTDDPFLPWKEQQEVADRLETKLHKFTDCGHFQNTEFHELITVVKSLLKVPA
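Test system: recombinant human RBBP9. Quantity: 2.5 µM RBBP9 dispensing solution, before mixing. Detection: FP readout at 525/598 nm. Reagent: Serine-hydrolase probe FP-Rh, 375 nM pre-mixing. Measure: % inhibition. Control set: DMSO-treated enzyme wells and wells lacking RBBP9. Buffer or medium: Tris-NaCl-Pluronic buffer, pH 8.0. Times: preincubation 30 min plus labeling 45 min at 25 °C.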
Runt-SMMHC FRET – blocks binding of human RUNX1 Runt domain to CBFb-SMMHC; hit rate 0.74% among 220,000; Cerulean-Runt/Venus-CBFb-SMMHC FRET ratio 530/480, 1 h; inhibition, % at 20 µM; Q01196+Q13951;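 active = mean inhibition across duplicate retests at 20 µM reaching about 50%, limit read from the data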;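 also: 0% = DMSO wells and 100% = wells with excess untagged CBFb-SMMHC; inhibitors lower the FRET ratio by blocking Runt binding to CBFb-SMMHC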
PfM18AAP inh-1 – blocks P. falciparum M18 aspartyl aminopeptidase; recombinant PfM18AAP, H-Glu-NHMec fluorogenic cleavage; inhibition, % at 7.35 µM; hit rate 1.2% among 290,000; AID 1822;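 active = inhibition above the campaign mean inhibition over all tested compounds plus 3 SD, cut at about 28% in these data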;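 also: 0% = plate median of test compound wells and 100% = 2 mM ZnCl2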
Hck-Nef inh – blocks Nef-activated human Hck kinase. AID 463187. Recombinant Hck-YEEI plus Nef, Z-Lyte FRET kinase assay. inhibition, % at 20 µM. hit rate 0.68% among 220,000;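 active = Hck-Nef kinase inhibition above about 50%, limit read from the data; inactive = inhibition below that limit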;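 also: 0% = DMSO with Hck plus Nef and 100% = Hck alone without Nef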
PfM18AAP inh-2 – confirmation of Plasmodium falciparum M18 aspartyl aminopeptidase inhibitors. AID 2170. inhibition, % at 7.35 µM. hit rate 28% among 2,400. shares compounds with PfM18AAP inh-1. recombinant PfM18AAP, H-Glu-NHMec fluorogenic cleavage;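 active = mean inhibition over replicate wells above the hit cutoff set for the earlier primary screen, cut at about 29% in these data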;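 also: 0% = median of test compound wells and 100% = 2 mM ZnCl2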
CTSL1 confirm – counter-screen for PFM18AAP inhibitors: confirmation of human cathepsin L inhibitors. shares compounds with PfM18AAP inh-1. purified cathepsin L1, Z-Leu-Arg-MCA fluorescence. inhibition, % at 5.96 µM. 2,400 tested, under 10 active;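 active = average inhibition across replicates above the hit cutoff set in the earlier primary screen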;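 also: 0% = median of test compound wells and 100% = Z-Phe-Ala-diazomethylketone 1 µM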
Target sequence (P07711 whole entry, looked up): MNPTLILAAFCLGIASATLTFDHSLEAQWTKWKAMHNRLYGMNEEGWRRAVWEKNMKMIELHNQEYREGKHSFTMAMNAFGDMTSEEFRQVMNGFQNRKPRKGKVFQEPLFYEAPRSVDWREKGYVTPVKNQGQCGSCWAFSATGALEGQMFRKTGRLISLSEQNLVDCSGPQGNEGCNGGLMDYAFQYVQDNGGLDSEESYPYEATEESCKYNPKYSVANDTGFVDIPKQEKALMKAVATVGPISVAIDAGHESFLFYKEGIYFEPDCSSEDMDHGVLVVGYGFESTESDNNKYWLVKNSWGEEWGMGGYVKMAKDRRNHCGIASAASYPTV
The depositor's hits bear a star; ? = inconclusive; . = no result given. Shown are actives, neighbours in structure and some others; about 2.9% of the full set was active somewhere.

SMILES | RanGTP-Imp inh | Runt-CBFb FRET | RBBP9 inhibitor | Runt-SMMHC FRET | PfM18AAP inh-1 | Hck-Nef inh | PfM18AAP inh-2 | CTSL1 confirm
O=C(CSc1nnc(CNC(=O)c2ccccc2F)o1)NC1CCCCC1 | 4 | . | . | . | 3 | . | . | .
CCOC(=O)N1CCC(NC(=O)c2ccc3c(c2)sc2nc(-c4ccccc4)cn23)CC1 | . | 19 | -9 | 20 | 40* | 20 | -17 | 0
C/C(=N\Nc1nc(C)cc(-c2ccccc2)n1)c1ccc(C)o1 | ? | -3 | -3 | -5 | 52* | 1 | -34 | -1
COc1ccc(/C(=N\Nc2ccccc2C(=O)O)c2ccccc2)cc1 | -2 | -2 | -1 | -2 | 38* | 7 | -12 | 0
O=C(NNc1cccc(Cl)n1)Nc1ccccc1F | 2 | 5 | -2 | -1 | 53* | 3 | 41* | 0
O=[N+]([O-])c1ccc(N/N=C/c2cccc(O)c2O)cc1 | 1 | . | . | . | 36* | . | 4 | 1
Cc1cc(NCCN2CCOCC2)n2c(nc3ccccc32)c1C#N | 5 | 12 | -11 | 31 | 2 | 25 | . | .
CCOC(=O)C1=C(C)NC(SCC(=O)OC)=C(C#N)C1c1ccc(C(=O)OC)cc1 (stereo unspecified) | -3 | -2 | -2 | 3 | 36* | 1 | -12 | 5
O=C(N/N=C/c1ccc(-c2ccc([N+](=O)[O-])cc2)o1)[C@H]1C[C@@H]1c1ccccc1 | -51 | -28 | -5 | -103 | 32* | 15 | -37 | 3
O=C(Nc1ccccc1Cl)c1cc2ccccc2o/c1=N\O | 3 | . | . | . | 37* | . | 19 | 1
O=C(NNC(=O)c1cc(Cl)ccc1O)c1cccs1 | 4 | . | . | . | 35* | . | -5 | -3
COc1ccc(S(=O)(=O)N2CCCCCC2)cc1C(=O)N(C)Cc1ccc(OC)c(OC)c1OC | -3 | . | . | . | . | . | . | .
COCCn1c(=NC(=O)CSCC(=O)N2CCOCC2)sc2cc(C)ccc21 | -2 | . | . | . | 0 | . | . | .
O=C(CSc1nc(N2CCOCC2)nc(N2CCOCC2)n1)Nc1cccc(C(F)(F)F)c1 | 1 | . | . | . | 7 | . | . | .
O=C(O)c1ccccc1-c1ccccc1C(=O)NNc1ccc([N+](=O)[O-])cc1 | 2 | 1 | 2 | -5 | 53* | 0 | 22 | 0
CCc1nnc(NC(=O)CSc2nnc(Cc3ccc(OC)cc3)o2)s1 | 3 | 2 | 1 | -1 | 41* | 1 | -33 | -3
O=C(Nc1ccc(S(=O)(=O)NC2=NCCCCC2)cc1)c1ccc(Cl)cc1Cl | 0 | . | . | . | . | . | . | .
Cc1nc2ccccc2n1/N=C/c1ccc([N+](=O)[O-])o1 | -1 | . | -1 | . | -5 | 3 | . | .
CC1(C)CC(CC(=O)NNc2nc(-c3ccccc3)cs2)C(=O)O1 (stereo unspecified) | 4 | 0 | -6 | 0 | 34* | -5 | -1 | -7
CCNC(=O)CC1C(=O)N(c2ccc(C)cc2)C(=O)N1CCC(C)C (stereo unspecified) | -3 | . | . | . | -1 | . | . | .
O=C(Nc1nncs1)c1cc(S(=O)(=O)N2CCOCC2)ccc1Cl | 0 | . | . | . | 8 | . | . | .
CCC(C)NCCOCCOc1ccc(C)cc1Br (stereo unspecified) | -2 | 0 | 4 | -5 | 32* | 2 | -26 | -1
COc1cc(C(=O)NCC(=O)NCCN2C(=O)S/C(=C\c3ccccc3Cl)C2=O)cc(OC)c1OC | -1 | . | . | . | . | . | . | .
CSc1ncc(C(=O)O)n1-c1ccc(F)cc1 | 1 | -1 | 3 | 3 | -4 | 2 | . | .
O=C(CSc1ccc2nnc(-c3cccnc3)n2n1)Nc1ccc(F)cc1F | 0 | . | . | . | 5 | . | . | .
SMILES | RanGTP-Imp inh | Runt-CBFb FRET | RBBP9 inhibitor | Runt-SMMHC FRET | PfM18AAP inh-1 | Hck-Nef inh | PfM18AAP inh-2 | CTSL1 confirm
COc1ccc(-n2c(O)c(/C=N/n3cnnc3)c3ccccc3c2=O)cc1 | ? | -3 | -7 | -4 | 67* | -1 | 74* | 5
CCOc1ccc(-c2n[nH]c(=S)c3ccccc23)cc1 | -3 | . | . | . | 4 | . | . | .
O=C(O)C1Sc2[nH]c(=O)sc2C2c3cc(Cl)ccc3OC(=O)C12 (stereo unspecified) | 5 | 24 | -7 | 16 | 5 | 2 | . | .
COc1ccc(CN(C)Cc2c(O)ccc3ccccc23)cc1 | -1 | . | . | . | 47* | . | -64 | -2
CC(=O)NNC(=O)CN1C(=O)/C(=C/c2ccccc2)SC1=S | -3 | 11 | 6 | -2 | 34* | 12 | -29 | 4
CCOC(=O)C1CCN(CC(O)COCc2ccccc2)CC1 (stereo unspecified) | 3 | . | . | . | -17 | . | . | .
COc1cc(/C=N/Nc2nc(C)cc(=O)[nH]2)cc(OC)c1O | 4 | . | . | . | 42* | . | 17 | 0
Cc1cc(C)c(S(C)(=O)=O)c(Oc2cccc(C(F)(F)F)c2)n1 | -1 | -2 | -2 | 3 | 2 | 4 | . | .
Cc1cccc(-n2cc(CNCCc3nc(C)cc(C)n3)c(-c3cccc(F)c3)n2)c1 | -3 | 0 | -7 | 1 | -2 | 15 | . | .
CCNC(=S)/N=C(/Nc1ccc(OC)cc1)Nc1nc(C)cc(C)n1 | 9 | -1 | 4 | 8 | 14 | 14 | . | .
CCC(=O)NNc1nc2c(C)c(C)ccc2s1 | . | 25 | -7 | 1 | 37* | 22 | 9 | -2
Cc1ccc(NC(=O)OCCNC(=O)OC(C)C)cc1 | ? | . | -3 | -3 | 5 | -2 | . | .
Cc1cc(C(F)(F)F)cc(NNC(=O)NC(=O)c2c(F)cccc2Cl)n1 | 6 | -2 | -2 | 3 | 42* | 2 | -3 | 6
CCC1CCCCN1CCCNC(=O)c1ccc2c(c1)NC(=O)CN2C (stereo unspecified) | 5 | . | . | . | 32* | . | -13 | 5
Cc1ccc(N2C(=O)c3ccccc3C2C(=O)c2ccc(C)c(C)c2O)cc1 (stereo unspecified) | 4 | 13 | -10 | -4 | 42* | -13 | -18 | 1
O=c1c2cn[nH]c2[nH]c(=S)n1-c1ccccc1F | ? | . | -2 | -4 | 57* | 1 | -1 | -5
C[C@@H](NC(=O)[C@@H]1Cc2ccccc2CN1C(=O)OC(C)(C)C)C(=O)NCC1CCCO1 (stereo partly specified) | -6 | . | . | . | -7 | . | . | .
O=c1cc(O)c2ccc(O)cc2o1 | 0 | -1 | 1 | -4 | 6 | 6 | . | .
CCOC(=O)CSCc1c(C#N)c2ccccc2n1C | . | 0 | -11 | -1 | -5 | -1 | . | .
CC(=O)ONC(=Nc1ccccc1)c1nonc1N | 3 | 0 | -1 | -4 | 36* | 10 | -6 | -46
COCCCn1c(C(=O)N2CC(C)OC(C)C2)cc2c(=O)n3cccc(C)c3nc21 (stereo unspecified) | 2 | . | . | . | 3 | . | . | .
O=C(NNc1cccc(Cl)n1)c1c(Cl)cccc1Cl | -2 | . | -3 | 2 | 56* | 4 | 27 | 4
